The target in experiment [1] is T1, 11-beta-hydroxysteroid dehydrogenase 1 (Homo sapiens, UniProt P28845). The experiment in a line: Inhibition of 11beta-HSD1 (unknown origin) expressed in HEK293 cells lysate assessed as residual enzyme activity at 20 uM. It is filed as cell-free. The method, boiled down: (§1)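 Lysates of stably transfected cells expressing 11β-HSD1 or 11β-HSD2, 10 min at 37 °C in TS2 buffer (pH 7.4) with inhibitor or 0.2% DMSO solvent. Reactions stopped after 10 min with excess unlabeled cortisone/cortisol. Steroids separated by TLC and quantified by scintillation counting. At least three independent measurements. Lines 2 and 3 report rest activity at 20 μM as % of control.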
Target sequence in this assay (P28845 whole entry, looked up): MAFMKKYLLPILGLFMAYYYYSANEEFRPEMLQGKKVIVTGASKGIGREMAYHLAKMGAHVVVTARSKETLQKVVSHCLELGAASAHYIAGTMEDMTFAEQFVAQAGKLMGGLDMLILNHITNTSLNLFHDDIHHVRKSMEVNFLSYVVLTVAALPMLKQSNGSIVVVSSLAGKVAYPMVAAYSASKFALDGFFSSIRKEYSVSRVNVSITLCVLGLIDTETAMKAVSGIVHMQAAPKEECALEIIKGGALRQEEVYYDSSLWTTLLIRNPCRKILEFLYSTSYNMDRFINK

Experiment [2] has as its target T2, 17-beta-hydroxysteroid dehydrogenase type 1 (Homo sapiens, UniProt P14061).
T2 sequence (P14061 whole entry): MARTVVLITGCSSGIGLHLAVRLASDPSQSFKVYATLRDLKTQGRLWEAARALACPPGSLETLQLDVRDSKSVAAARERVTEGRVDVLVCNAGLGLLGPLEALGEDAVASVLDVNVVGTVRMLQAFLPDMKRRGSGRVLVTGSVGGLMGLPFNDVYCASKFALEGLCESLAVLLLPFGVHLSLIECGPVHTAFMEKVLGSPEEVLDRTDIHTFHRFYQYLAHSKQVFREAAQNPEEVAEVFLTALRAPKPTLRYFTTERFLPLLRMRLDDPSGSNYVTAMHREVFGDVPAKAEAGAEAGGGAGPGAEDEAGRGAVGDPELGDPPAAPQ
The experiment in a line: Inhibition of 17beta-HSD1 (unknown origin) expressed in HEK293 cells lysate. It is filed as cell-free. The method, boiled down:
(§2)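 Lysate of HEK-293 cells transfected by calcium phosphate with human 17β-HSD1, harvested after 48 h. Incubated 10 min at 37 °C in TS2 buffer (pH 7.4) with inhibitor or 0.2% DMSO/chloroform. Substrate 190 nM unlabeled plus 10 nM radiolabeled estrone with 500 μM NADPH. Stopped with excess estradiol/estrone. TLC separation and scintillation counting; at least three independent measurements.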

Experiment [3] addresses T3, 17-beta-hydroxysteroid dehydrogenase type 2 (Homo sapiens, UniProt P37059).
T3 sequence (P37059 whole entry): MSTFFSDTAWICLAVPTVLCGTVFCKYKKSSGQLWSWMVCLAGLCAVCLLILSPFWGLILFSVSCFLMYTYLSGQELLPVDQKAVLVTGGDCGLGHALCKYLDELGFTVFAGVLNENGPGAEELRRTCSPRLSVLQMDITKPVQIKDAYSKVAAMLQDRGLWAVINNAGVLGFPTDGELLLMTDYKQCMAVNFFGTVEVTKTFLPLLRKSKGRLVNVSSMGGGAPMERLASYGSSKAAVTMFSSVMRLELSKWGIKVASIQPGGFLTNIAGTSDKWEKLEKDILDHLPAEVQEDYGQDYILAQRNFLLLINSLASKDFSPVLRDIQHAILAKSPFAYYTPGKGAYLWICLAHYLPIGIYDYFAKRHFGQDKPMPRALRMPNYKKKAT
The experiment is described as follows: Inhibition of 17beta-HSD2 (unknown origin) expressed in HEK293 cells lysate. The experiment is classed as cell-free. The method, boiled down:
(§3)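 Human 17β-HSD2 from lysates of calcium-phosphate-transfected HEK-293 cells (harvested 48 h). Incubated 10 min at 37 °C in TS2 buffer (pH 7.4) with inhibitor or 0.2% DMSO/chloroform. Substrate 190 nM unlabeled plus 10 nM radiolabeled estradiol with 500 μM NAD+. Stopped with excess estradiol/estrone. Radiolabeled steroids separated by TLC and counted; at least three independent measurements. Rest activity at 20 μM as % of control.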

The target of experiment [4] is T4, 11-beta-hydroxysteroid dehydrogenase type 2 (Homo sapiens) (UniProt P80365).
T4 sequence (whole entry): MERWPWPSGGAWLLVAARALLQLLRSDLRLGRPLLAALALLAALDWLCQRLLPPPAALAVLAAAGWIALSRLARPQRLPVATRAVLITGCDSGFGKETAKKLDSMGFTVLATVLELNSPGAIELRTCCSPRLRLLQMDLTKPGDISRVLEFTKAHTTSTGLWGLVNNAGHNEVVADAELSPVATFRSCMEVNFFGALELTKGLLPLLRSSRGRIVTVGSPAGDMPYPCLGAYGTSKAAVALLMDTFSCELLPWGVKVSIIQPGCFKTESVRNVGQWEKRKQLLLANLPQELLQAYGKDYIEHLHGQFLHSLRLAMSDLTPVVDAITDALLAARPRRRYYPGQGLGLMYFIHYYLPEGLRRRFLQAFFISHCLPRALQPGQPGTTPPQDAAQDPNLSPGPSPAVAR
The experiment is described as follows: Inhibition of 11beta-HSD2 (unknown origin) expressed in HEK293 cells lysate assessed as residual enzyme activity at 20 uM. It is filed as cell-free. The method, boiled down: as §1

Experiment [5] concerns the target T5, 17-beta-hydroxysteroid dehydrogenase type 3 (Homo sapiens) (UniProt P37058).
T5 sequence (whole entry): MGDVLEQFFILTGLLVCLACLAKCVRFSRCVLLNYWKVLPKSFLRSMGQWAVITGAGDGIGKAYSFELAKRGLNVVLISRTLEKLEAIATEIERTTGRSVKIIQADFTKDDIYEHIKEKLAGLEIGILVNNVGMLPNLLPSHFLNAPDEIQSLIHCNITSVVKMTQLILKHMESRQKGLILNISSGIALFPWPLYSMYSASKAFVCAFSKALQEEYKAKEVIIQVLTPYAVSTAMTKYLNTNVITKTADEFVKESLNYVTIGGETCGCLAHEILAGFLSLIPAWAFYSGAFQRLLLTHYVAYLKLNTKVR
The experiment is described as follows: Inhibition of 17beta-HSD3 (unknown origin) expressed in intact HEK293 cells assessed as residual enzyme activity at 20 uM. The experiment is classed as cell-based. The method, boiled down: (§4)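 HEK-293 cells transiently transfected with 17β-HSD3 by calcium phosphate were seeded at 15 000 cells/well and tested 24 h later in charcoal-treated DMEM. Inhibitor was preincubated 20 min at 37 °C. Substrate was 190 nM unlabeled plus 10 nM radiolabeled androstenedione for 30 min. Reactions stopped with excess androstenedione/testosterone. TLC separation and scintillation counting.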

For experiment [6], the target named is T6, 17-beta-hydroxysteroid dehydrogenase type 3 (Homo sapiens, UniProt P37058).
T6 sequence (P37058 whole entry): T5 sequence (whole entry)
The experiment is described as follows: Inhibition of 17beta-HSD3 (unknown origin) expressed in intact HEK293 cells. The experiment is classed as cell-based. The method, boiled down:
as §4

In experiment [7] the target is T1, 11-beta-hydroxysteroid dehydrogenase 1. The experiment in a line: Inhibition of 11beta-HSD1 (unknown origin) expressed in HEK293 cells lysate. It is filed as cell-free. The method in brief:
as §1
Target sequence in this assay (P28845 whole entry): as the sequence (P28845 whole entry, looked up) above

The target in experiment [8] is T3, 17-beta-hydroxysteroid dehydrogenase type 2. The experiment is described as follows: Inhibition of 17beta-HSD2 (unknown origin) expressed in intact HEK293 cells. The experiment is classed as cell-based. The method, boiled down: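 Transfected HEK-293 cells were seeded at 15 000 cells/well 24 h after transfection and assayed 24 h later in charcoal-treated DMEM. Inhibitor was preincubated 20 min at 37 °C, followed by 190 nM unlabeled plus 10 nM radiolabeled estradiol for 20 min. Reactions stopped with excess estradiol/estrone. Steroids separated by TLC and measured by scintillation counting.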

Experiment [9] addresses T7, 17-beta-hydroxysteroid dehydrogenase type 2 (Homo sapiens) (UniProt P37059).
T7 sequence (whole entry): T3 sequence (P37059 whole entry)
The experiment is described as follows: Inhibition of 17beta-HSD2 (unknown origin) expressed in HEK293 cells lysate assessed as residual enzyme activity at 20 uM. The experiment is classed as cell-free. The method in brief:
as §3

For experiment [10], the target named is T8, 17-beta-hydroxysteroid dehydrogenase type 1 (Homo sapiens) (UniProt P14061).
T8 sequence (whole entry): T2 sequence (P14061 whole entry)
The experiment is described as follows: Inhibition of 17beta-HSD1 (unknown origin) expressed in HEK293 cells lysate assessed as residual enzyme activity at 20 uM. It is filed as cell-free. The method, boiled down:
as §2

Structures are written as SMILES. A value given as a limit tells only on which side of the number the result lay.

For the compound `Cc1cc(S(=O)(=O)Nc2cccc(O)c2)c(C)cc1Cl`, the Activity in [1] was > 70%; in [4], > 70%; in experiment [5], 53%. In addition, the IC50 (usually the concentration needed to halve the response being measured) in [2] is 18 µM; in [3], 1 µM.

With `CC(C)(C)c1ccc(S(=O)(=O)Oc2ccccc2O)cc1`, the IC50 came out at 8.5 µM in experiment [6], 2.1 µM in [7], 0.52 µM in experiment [8] and 0.24 µM in [3]. In addition, the Activity in experiment [9] was 6%; in [4], > 70%; in experiment [10], > 70%.

The record behind these values is ChEMBL document CHEMBL3351838, “Ligand-based pharmacophore modeling and virtual screening for the discovery of novel 17β-hydroxysteroid dehydrogenase 2 inhibitors” (J Med Chem, 2014).
